In brackets after ≈: the same amount, converted by molar mass.
Legend:
Escherichia coli [1] = test: Effect on 16S rRNA accumulation in Escherichia coli at 25 ug/ml; type: functional
Method in brief: (§1)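 E. coli grown in TSB across a range of hygromycin B concentrations, plus an untreated control. Total RNA was extracted from 1 ml of cells. Samples (5 µl at 200 ng/µl) were run on an Agilent Bioanalyzer RNA 6000 chip under total-RNA conditions, and RNA species were read from fluorescence electropherograms.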

Escherichia coli [2] = test: Effect on small RNA accumulation in Escherichia coli at 75 ug/ml; type: functional; method in brief: as §1
Escherichia coli [3] = test: Decrease in 23S RNA accumulation in Escherichia coli at 25 ug/ml; type: functional; set-up: scale not given: the % may be the effect or the level left; method in brief: as §1
Escherichia coli [4] = test: Inhibition of protein synthesis in Escherichia coli measured as incorporation of [35S]methionine; type: functional, organism-based
Method in brief: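 E. coli in TSB at 37°C, with or without drug, received [35S]methionine (1 µCi/ml). Samples (0.4 ml) were taken every 5 min for 15 min, precipitated with 20% TCA, collected on glass-fibre filters, washed with 10% TCA, and scintillation-counted. IC50 derived from the concentration series; means of two.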

Escherichia coli [5] = test: Effect on small RNA accumulation in Escherichia coli at 50 ug/ml; type: functional; method in brief: as §1
[6] = Inhibition of 30S ribosomal-subunit assembly in Escherichia coli
Method in brief: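 E. coli in TSB at 37°C were labelled with [3H]uridine (1 µCi/ml, 1 µg/ml) for two doublings, with or without drug. Label was chased with uridine at 50 µg/ml final for 15 min. The 30S share of total gradient cpm was compared with control; IC50 derived; means of two.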

Escherichia coli [7] = test: Increase in 16S precursor accumulation in Escherichia coli at 75 ug/ml; type: functional; method in brief: as §1
Escherichia coli [8] = test: Effect on 16S rRNA accumulation in Escherichia coli at 50 ug/ml; type: functional; method in brief: as §1
Escherichia coli [9] = test: Increase in 16S precursor accumulation in Escherichia coli at 50 ug/ml; type: functional; method in brief: as §1
Escherichia coli [10] = test: Effect on small RNA accumulation in Escherichia coli at 25 ug/ml; type: functional; method in brief: as §1
Escherichia coli [11] = test: Effect on 16S rRNA accumulation in Escherichia coli at 100 ug/ml; type: functional; method in brief: as §1
Escherichia coli [12] = test: Increase in 16S precursor accumulation in Escherichia coli at 25 ug/ml; type: functional; method in brief: as §1
Escherichia coli [13] = test: Decrease in 23S RNA accumulation in Escherichia coli at 75 ug/ml; type: functional; set-up: scale not given: the % may be the effect or the level left; method in brief: as §1
Escherichia coli [14] = test: Effect on 16S rRNA accumulation in Escherichia coli at 75 ug/ml; type: functional; method in brief: as §1
Escherichia coli [15] = test: Increase in 16S precursor accumulation in Escherichia coli at 100 ug/ml; type: functional; method in brief: as §1
Escherichia coli [16] = test: Reduction of growth rate in Escherichia coli at 25 ug/ml; type: functional; set-up: scale not given: the % may be the effect or the level left
Escherichia coli [17] = test: Inhibition of viable cells in Escherichia coli at 20 ug/ml; type: functional
Method in brief: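 E. coli grown at 37°C in TSB with or without drug. Viable cells were counted as colonies after serial dilution. Results are given as percent decrease versus untreated control; means of two determinations.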

Escherichia coli [18] = test: Decrease in 23S RNA accumulation in Escherichia coli at 50 ug/ml; type: functional; set-up: scale not given: the % may be the effect or the level left; method in brief: as §1
Escherichia coli [19] = test: Effect on small RNA accumulation in Escherichia coli at 100 ug/ml; type: functional; method in brief: as §1
Escherichia coli [20] = test: Decrease in 23S RNA accumulation in Escherichia coli at 100 ug/ml; type: functional; set-up: scale not given: the % may be the effect or the level left; method in brief: as §1
Escherichia coli [21] = test: Antimicrobial activity against Escherichia coli; type: functional
Method in brief: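 Broth dilution MIC; E. coli grown at 37°C in tryptic soy broth (TSB) with and without hygromycin B.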

CN[C@H]1C[C@@H](N)[C@H](O)[C@@H](O[C@@H]2O[C@H](CO)[C@H](O)[C@H]3O[C@@]4(O[C@H]23)O[C@H]([C@H](N)CO)[C@H](O)[C@H](O)[C@H]4O)[C@@H]1O
Activity (Escherichia coli [1]): 10.4% | Activity (Escherichia coli [2]): 64.5% | Activity (Escherichia coli [3]): 13.5% | IC50 (Escherichia coli [4]): 16 µg/mL (≈ 30.3 µM) | Activity (Escherichia coli [5]): 62.8% | IC50 [6]: 65 µg/mL (≈ 123 µM) | Activity (Escherichia coli [7]): 1.1% | Activity (Escherichia coli [8]): 10.4% | Activity (Escherichia coli [9]): 0.75% | Activity (Escherichia coli [10]): 59% | Activity (Escherichia coli [11]): 4.8% | Activity (Escherichia coli [12]): 0.5% | Activity (Escherichia coli [13]): 12.7% | Activity (Escherichia coli [14]): 7.3% | Activity (Escherichia coli [15]): 1.2% | Activity (Escherichia coli [16]): 50% | inhibition at 20 µg/mL (Escherichia coli [17]): 50% | Activity (Escherichia coli [18]): 12.5% | Activity (Escherichia coli [19]): 68.8% | Activity (Escherichia coli [20]): 10% | MIC (Escherichia coli [21]): 150 µg/mL (≈ 284 µM)
